ChEMBL document CHEMBL3124806, “Imidazopyridine-fused [1,3]-diazepinones: synthesis and antiproliferative activity” (Eur J Med Chem, 2014)

Legend:
[1] = Cytotoxicity against human NCI-ADR-RES cells assessed as cell growth at 10 uM after 48 hrs by SRB assay relative to untreated control; type: functional; details: read-out: Activity
Summary of the method: (§1)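 NCI-60 one-dose screen: each agent added at 10 µM, cultures incubated 48 h. Endpoint by sulforhodamine B protein-binding dye read spectrophotometrically; growth expressed as percent of untreated control cells.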

Ovis aries = species on record: Ovis aries; test: Inhibition of sheep brain tubulin polymerization at 100 uM after 40 mins by DAPI staining-based fluorescence assay
Summary of the method: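 Microtubular protein was purified from sheep brain by two assembly/disassembly cycles (37 °C/0 °C) in MES buffer (100 mM MES pH 6.6, 1 mM EGTA, 0.5 mM MgCl₂). Compound in DMSO was added to 10 µM tubulin with 10 µM DAPI and incubated 40 min at RT. GTP (1 mM) was then added, and assembly was followed by DAPI fluorescence at 37 °C.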

SNB-19 = test: Cytotoxicity against human SNB19 cells assessed as cell growth at 10 uM after 48 hrs by SRB assay relative to untreated control; type: functional; details: SNB-19, 48 h, read-out: Activity
Summary of the method: (§2)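 NCI-60 single-dose screen. Compounds were added to the cultures at 10 μM and incubated for 48 h. The end point was sulforhodamine B protein staining read spectrophotometrically. Growth is reported as percent of untreated control cells.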

[2] = Cytotoxicity against human OVCAR5 cells assessed as cell growth at 10 uM after 48 hrs by SRB assay relative to untreated control; type: functional; details: OVCAR-5, 48 h, read-out: Activity; summary of the method: as §1
UACC-62 = test: Cytotoxicity against human UACC62 cells assessed as cell growth at 10 uM after 48 hrs by SRB assay relative to untreated control; type: functional; details: UACC-62, 48 h, read-out: Activity; summary of the method: as §2
Malme-3M = test: Cytotoxicity against human MALME-3M cells assessed as cell growth at 10 uM after 48 hrs by SRB assay relative to untreated control; type: functional; details: read-out: Activity
Summary of the method: (§3)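 NCI-60 panel screen at a single concentration of 10 μM with 48 h incubation. Cell density measured by sulforhodamine B protein-binding dye and read spectrophotometrically. Growth expressed as percent of untreated control cells.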

786-0 = test: Cytotoxicity against human […] cells assessed as cell growth at 10 uM after 48 hrs by SRB assay relative to untreated control; type: functional; details: 786-0, 48 h, read-out: Activity; summary of the method: as §3
HL-60(TB) = test: Cytotoxicity against human HL-60(TB) cells assessed as cell growth at 10 uM after 48 hrs by SRB assay relative to untreated control; type: functional; details: HL-60, 48 h, read-out: Activity
Summary of the method: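 NCI-60 human tumour cell line panel; a single 10 µM concentration was added to the cultures and incubated 48 h. Endpoint was sulforhodamine B protein-binding dye read spectrophotometrically, with growth reported as percent of untreated control cells.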

HCT-15 = test: Cytotoxicity against human HCT15 cells assessed as cell growth at 10 uM after 48 hrs by SRB assay relative to untreated control; type: functional; details: HCT-15, 48 h, read-out: Activity; summary of the method: as §3
SK-MEL-2 = test: Cytotoxicity against human SK-MEL-2 cells assessed as cell growth at 10 uM after 48 hrs by SRB assay relative to untreated control; type: functional; details: SK-MEL-2, 48 h, read-out: Activity; summary of the method: as §1
CCRF-CEM = test: Cytotoxicity against human CCRF-CEM cells assessed as cell growth at 10 uM after 48 hrs by SRB assay relative to untreated control; type: functional; details: read-out: Activity; summary of the method: as §3
SK-OV-3 = test: Cytotoxicity against human SKOV3 cells assessed as cell growth at 10 uM after 48 hrs by SRB assay relative to untreated control; type: functional; details: SK-OV-3, 48 h, read-out: Activity; summary of the method: as §2
M14 = test: Cytotoxicity against human M14 cells assessed as cell growth at 10 uM after 48 hrs by SRB assay relative to untreated control; type: functional; details: M14, 48 h, read-out: Activity; summary of the method: as §3
NCI-H322M = test: Cytotoxicity against human NCI-H322M cells assessed as cell growth at 10 uM after 48 hrs by SRB assay relative to untreated control; type: functional; details: read-out: Activity; summary of the method: as §1
T47D = test: Cytotoxicity against human T47D cells assessed as cell growth at 10 uM after 48 hrs by SRB assay relative to untreated control; type: functional; details: read-out: Activity; summary of the method: as §2
MCF7 = test: Cytotoxicity against human MCF7 cells assessed as cell growth at 10 uM after 48 hrs by SRB assay relative to untreated control; type: functional; details: MCF7, 48 h, read-out: Activity; summary of the method: as §3
SN12C = test: Cytotoxicity against human SN12C cells assessed as cell growth at 10 uM after 48 hrs by SRB assay relative to untreated control; type: functional; details: read-out: Activity; summary of the method: as §2
SK-MEL-5 = test: Cytotoxicity against human SK-MEL-5 cells assessed as cell growth at 10 uM after 48 hrs by SRB assay relative to untreated control; type: functional; details: SK-MEL-5, 48 h, read-out: Activity; summary of the method: as §2
SF-539 = test: Cytotoxicity against human SF539 cells assessed as cell growth at 10 uM after 48 hrs by SRB assay relative to untreated control; type: functional; details: SF-539, 48 h, read-out: Activity; summary of the method: as §1
A549 = test: Cytotoxicity against human A549 cells assessed as cell growth at 10 uM after 48 hrs by SRB assay relative to untreated control; type: functional; details: A549, 48 h, read-out: Activity; summary of the method: as §3
HT-29 = test: Cytotoxicity against human HT-29 cells assessed as cell growth at 10 uM after 48 hrs by SRB assay relative to untreated control; type: functional; details: HT-29, 48 h, read-out: Activity; summary of the method: as §3
NCI-H23 = test: Cytotoxicity against human NCI-H23 cells assessed as cell growth at 10 uM after 48 hrs by SRB assay relative to untreated control; type: functional; details: NCI-H23, 48 h, read-out: Activity; summary of the method: as §1
[3] = Cytotoxicity against human Hs578T cells assessed as cell growth at 10 uM after 48 hrs by SRB assay relative to untreated control; type: functional; details: Hs-578T, read-out: Activity; summary of the method: as §3
U-251 = test: Cytotoxicity against human U251 cells assessed as cell growth at 10 uM after 48 hrs by SRB assay relative to untreated control; type: functional; details: U-251, 48 h, read-out: Activity; summary of the method: as §2
ACHN = test: Cytotoxicity against human ACHN cells assessed as cell growth at 10 uM after 48 hrs by SRB assay relative to untreated control; type: functional; details: read-out: Activity; summary of the method: as §3
MDA-MB-468 = test: Cytotoxicity against human MDA-MB-468 cells assessed as cell growth at 10 uM after 48 hrs by SRB assay relative to untreated control; type: functional; details: MDA-MB-468, 48 h, read-out: Activity; summary of the method: as §1
MOLT-4 = test: Cytotoxicity against human MOLT4 cells assessed as cell growth at 10 uM after 48 hrs by SRB assay relative to untreated control; type: functional; details: MOLT-4, 48 h, read-out: Activity; summary of the method: as §1
BT-549 = test: Cytotoxicity against human BT549 cells assessed as cell growth at 10 uM after 48 hrs by SRB assay relative to untreated control; type: functional; details: BT-549, 48 h, read-out: Activity; summary of the method: as §3
NCI-H522 = test: Cytotoxicity against human NCI-H522 cells assessed as cell growth at 10 uM after 48 hrs by SRB assay relative to untreated control; type: functional; details: NCI-H522, 48 h, read-out: Activity; summary of the method: as §1

SMILES | growth at 10 µM [1] | inhibition (Ovis aries) | growth at 10 µM (SNB-19) | growth at 10 µM [2] | growth at 10 µM (UACC-62) | growth at 10 µM (Malme-3M) | growth at 10 µM (786-0) | growth at 10 µM (HL-60(TB)) | growth at 10 µM (HCT-15) | growth at 10 µM (SK-MEL-2) | growth at 10 µM (CCRF-CEM) | growth at 10 µM (SK-OV-3) | growth at 10 µM (M14) | growth at 10 µM (NCI-H322M) | growth at 10 µM (T47D) | growth at 10 µM (MCF7) | growth at 10 µM (SN12C) | growth at 10 µM (SK-MEL-5) | growth at 10 µM (SF-539) | growth at 10 µM (A549) | other results
C[C@@H]1NC(c2ccc(N(C)C)cc2)=Nc2nc3ccccn3c2C1=O | 80.3% | 55% | 95.2% | 90.5% | 83.7% | 100% | 102% | 89.6% | 94.7% | 88.6% | 88.7% | 91% | 101% | 69.2% | 80.7% | 66% | 102% | 95.4% | 92.7% | 103% | growth at 10 µM (HT-29): 101%; growth at 10 µM (NCI-H23): 79.8%; growth at 10 µM [3]: 83.3%; growth at 10 µM (U-251): 94.8%; growth at 10 µM (ACHN): 85.3%; growth at 10 µM (MDA-MB-468): 72.3%; growth at 10 µM (MOLT-4): 84.2%; growth at 10 µM (BT-549): 88.1%; growth at 10 µM (NCI-H522): 79.4%
COc1ccc(C2=Nc3nc4ccccn4c3C(=O)[C@H](C)N2)cc1 | 96.5% | 20% | 99.1% | 101% | 94.3% | 94.3% | 98.5% | 90.6% | 85.2% | 83.4% | 91.7% | 94.7% | 95.4% | 80.3% | 97% | 72% | 97.7% | 100% | 97.3% | 106% | growth at 10 µM (HT-29): 98.5%; growth at 10 µM (NCI-H23): 93.5%; growth at 10 µM [3]: 98.3%; growth at 10 µM (U-251): 98.5%; growth at 10 µM (ACHN): 83.8%; growth at 10 µM (MDA-MB-468): 76.5%; growth at 10 µM (MOLT-4): 84.4%; growth at 10 µM (BT-549): 85.7%; growth at 10 µM (NCI-H522): 87.4%
Cc1ccc(C2=Nc3nc4ccccn4c3C(=O)[C@H](C)N2)cc1 | 79.6% | 16% | 95.5% | 94% | 80.1% | 82.6% | 98.4% | 87.5% | 71.9% | 69.5% | 85.2% | 90.2% | 87% | 81.7% | 103% | 71.2% | 93.9% | 81.7% | 90% | 92.9% | growth at 10 µM (HT-29): 82.8%; growth at 10 µM (NCI-H23): 85%; growth at 10 µM [3]: 94.8%; growth at 10 µM (U-251): 95.5%; growth at 10 µM (ACHN): 81%; growth at 10 µM (MDA-MB-468): 91.1%; growth at 10 µM (MOLT-4): 75.9%; growth at 10 µM (BT-549): 85.7%; growth at 10 µM (NCI-H522): 66.5%
C[C@@H]1NC(c2ccccc2)=Nc2nc3ccccn3c2C1=O | 97.4% | 7% | 106% | 114% | 104% | 99.5% | 103% | 135% | 104% | 110% | 104% | 101% | 99.8% | 102% | 92.8% | 67.2% | 112% | 99.2% | 108% | 103% | growth at 10 µM (HT-29): 113%; growth at 10 µM (NCI-H23): 91.9%; growth at 10 µM [3]: 93.8%; growth at 10 µM (U-251): 102%; growth at 10 µM (ACHN): 97.5%; growth at 10 µM (MDA-MB-468): 99.9%; growth at 10 µM (MOLT-4): 98.2%; growth at 10 µM (BT-549): 93.2%; growth at 10 µM (NCI-H522): 95.4%
